From PubChem BioAssay
eIF4H FP inh – inhibitors of RNA binding by human eIF4H. Q15056. eIF4H fluorescence polarization binding assay. inhibition, % at 35 µM. hit rate 0.94% among 290,000. AID 2012;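 further: calls also rest on retests at 20 µM and on dose response follow-up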
SKN-1 inh – C. elegans SKN-1 inhibition. C. elegans VP596 Pgst-4::GFP/RFP ratio, acrylamide-induced, 24 h. inhibition, % at 21.8 µM. hit rate 0.49% among 360,000;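 active means interference check ratio from 0.5 to 1.5 plus GFP to RFP signal ratio inhibition reaching or exceeding a fixed threshold, cut at about 30% in these data, passing the limit was not always enough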
PABP FP inh – blocks human PABP binding to poly(A) RNA; hit rate 1% among 290,000; calls only at 35 µM; fluorescence polarization; P11940;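 further: calls also rest on retests at 20 µM and on dose response follow-up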
MT1-MMP act inh – MT1-MMP (human) activation inhibition; GFP/RFP ratio change, % at 20 µM; hit rate 0.061% among 360,000; HT1080 RFP-PRO-GFP cells, GFP/RFP ratio fluorescence, overnight; percent of plate control window, DMSO zero;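 active means GFP/RFP ratio change of at least 30% with cell ATP level not reduced by more than half and red fluorescence within 50% of control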
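Assay system: HT1080 cells carrying an RFP-PRO-GFP reporter | Dosing: Single dose of 20 µM compound, 1% DMSO final | Incubation: Cells overnight before dosing, compound overnight, 37 °C, 5% CO2 | Evaluation: GFP/RFP fluorescence ratio | Control set: DMSO and RFP-L50D-GFP cell wells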
PABP1 MLLE inh – inhibitors of microRNA-mediated deadenylation, human PABP1 MLLE binding. P11940. GST-MLLE / FITC-PAM2 fluorescence polarization. inhibition, % at 20 µM. hit rate 0.36% among 360,000. AID 588489; in the data active means inhibition above about 35%, passing the limit was not always enough;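 further: plate controls were DMSO wells with GST-MLLE for no effect and wells lacking GST-MLLE protein for full effect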
* hit, by the source's call. Sampled rows, rich in hits. Any-hit rate of the full collection: about 1.8%. Unless noted, how the calls were made is not given here.

`O=C(CSc1nc2c(c(=O)n1-c1ccc(Cl)cc1)SCC2)NCc1ccco1` gave eIF4H FP inh 4, SKN-1 inh 4, PABP FP inh inactive, MT1-MMP act inh 3 and PABP1 MLLE inh 6.
Screening O=C(/C=C/c1cccc([N+](=O)[O-])c1)Nc1ccc(NC(=O)c2cccs2)cc1 returned eIF4H FP inh 24, SKN-1 inh 0, PABP FP inh active, MT1-MMP act inh 0 and PABP1 MLLE inh 7.
For Cc1cc(C)c2c(n1)sc1c(N3CCN(CCO)CC3)ncnc12 the results were eIF4H FP inh -7, SKN-1 inh -5, PABP FP inh inactive, MT1-MMP act inh 8 and PABP1 MLLE inh -4.
`C[C@@H]1CCC2[C@](C)(CO)[C@@H](O)CC[C@]2(C)[C@@]12CCC(CO)(CCO)O2` (stereo partly specified) gave eIF4H FP inh -9, SKN-1 inh 14, PABP FP inh inactive, MT1-MMP act inh 0 and PABP1 MLLE inh -6.
`CCOC(=O)C1=C(O)/C(=C/c2ccc(-c3ccccc3C(=O)O)o2)SC1=Nc1ccc(C)cc1` gave SKN-1 inh -24, MT1-MMP act inh -103 and PABP1 MLLE inh -110.
Screening CCOc1ccccc1NC(=O)CCS(=O)(=O)c1ccc(Br)cc1 returned eIF4H FP inh 84*, SKN-1 inh -10, PABP FP inh active, MT1-MMP act inh -3 and PABP1 MLLE inh 9.
For CN(C)c1nc2n(c(=O)n1)CCS2 the results were eIF4H FP inh -3, SKN-1 inh 3, PABP FP inh inactive, MT1-MMP act inh 1 and PABP1 MLLE inh 4.
For CCc1ccc(NC(=S)N2CCNC(=O)C2CC(=O)OC)cc1 (stereo unspecified) the results were eIF4H FP inh 0, SKN-1 inh 5, PABP FP inh active, MT1-MMP act inh -2 and PABP1 MLLE inh 10.
`NC(=S)C(c1ccccc1)c1ncc(C(F)(F)F)cc1Cl` (stereo unspecified) gave eIF4H FP inh -5, SKN-1 inh -6, PABP FP inh inactive, MT1-MMP act inh 2 and PABP1 MLLE inh 42*.
COC(=O)c1ccc(NC(=S)NC2CCCCC2C)cc1 (stereo unspecified) was read as eIF4H FP inh active, SKN-1 inh -15, PABP FP inh active, MT1-MMP act inh 5 and PABP1 MLLE inh 14.
`CCC(=O)Oc1ccc2c(c1)O/C(=C\c1ccco1)C2=O` gave eIF4H FP inh inconclusive, SKN-1 inh -15, PABP FP inh inconclusive, MT1-MMP act inh -43 and PABP1 MLLE inh 57.
`COCCNC(=S)NN(c1ccccc1)c1ccccc1` gave eIF4H FP inh -7, SKN-1 inh -13, PABP FP inh inactive, MT1-MMP act inh 0 and PABP1 MLLE inh 20.
For O=C(N/N=C/c1cn(Cc2cccc(F)c2)c2ccccc12)c1cc(O)cc(O)c1 the results were eIF4H FP inh 100*, SKN-1 inh 8, PABP FP inh active, MT1-MMP act inh -1 and PABP1 MLLE inh -9.
`COc1ccc(-c2ccc(-c3noc(-c4ccco4)n3)c(OC)n2)cc1` gave eIF4H FP inh 9, SKN-1 inh 6, PABP FP inh inactive, MT1-MMP act inh -4 and PABP1 MLLE inh -36.
`CCN(CC)Cc1c(O)c(Cl)cc2c3c(c(=O)oc12)CCCC3` gave eIF4H FP inh 15, SKN-1 inh -13, PABP FP inh inactive, MT1-MMP act inh -3 and PABP1 MLLE inh 4.
`Fc1ccc(NCc2cccnc2)cc1F` gave eIF4H FP inh inconclusive, SKN-1 inh 14, PABP FP inh inconclusive, MT1-MMP act inh -18 and PABP1 MLLE inh 48*.
`CCN1/C(=C/c2cccc[n+]2C)Sc2ccc(OC)cc21` gave eIF4H FP inh -9, SKN-1 inh 4, PABP FP inh inactive, MT1-MMP act inh -81 and PABP1 MLLE inh -140.
CCOc1ccc2nc(SCC(=O)c3cccs3)sc2c1 was read as eIF4H FP inh -7, SKN-1 inh 12, PABP FP inh inactive, MT1-MMP act inh 4 and PABP1 MLLE inh -34.
`S=c1nc(-c2ccccc2)oc2c1CCCC2` gave eIF4H FP inh -8, SKN-1 inh 6, PABP FP inh inactive, MT1-MMP act inh -1 and PABP1 MLLE inh 36.
`Cc1ccc(S(=O)(=O)N2CCN(c3ccccc3)CC2)s1` gave SKN-1 inh 9, MT1-MMP act inh 0 and PABP1 MLLE inh 5.
Screening COCCn1c(=N)c(C(=O)NCc2ccco2)cc2c(=O)n3ccccc3nc21 returned eIF4H FP inh 113*, SKN-1 inh -16, PABP FP inh active, MT1-MMP act inh -10 and PABP1 MLLE inh 29.
`Fc1cccc(Cl)c1C1Nc2cccc3cccc(c23)N1` gave eIF4H FP inh 96*, SKN-1 inh 15, PABP FP inh active, MT1-MMP act inh -2 and PABP1 MLLE inh -25.
CC1S/C(=C(\C#N)C(=O)NCc2ccco2)N(c2ccc(F)cc2)C1=O (stereo unspecified) was read as eIF4H FP inh 110*, SKN-1 inh -10, PABP FP inh active, MT1-MMP act inh -4 and PABP1 MLLE inh -2.
`CCOC(=O)C1CCCN(C(=O)c2ccc3ccccc3c2)CC1` (stereo unspecified) gave SKN-1 inh 1, MT1-MMP act inh -1 and PABP1 MLLE inh -6.
For Cc1ccc(-c2nnc(SCC(=O)Nc3sc(C)c(C)c3C#N)n2C)cc1 the results were eIF4H FP inh 12, SKN-1 inh 15, PABP FP inh inactive, MT1-MMP act inh 2 and PABP1 MLLE inh -2.
COC(=O)c1ccccc1NC(=O)CCS(=O)(=O)c1ccc(Br)cc1 was read as eIF4H FP inh 86*, SKN-1 inh 9, PABP FP inh inactive, MT1-MMP act inh -2 and PABP1 MLLE inh -6.
For CC(C)NC(=O)N(C)C[C@H]1OCCCC[C@H](C)Oc2ccc(NS(=O)(=O)c3ccccc3)cc2C(=O)N([C@H](C)CO)C[C@H]1C the results were SKN-1 inh 2, MT1-MMP act inh 0 and PABP1 MLLE inh 11.
Screening Cc1cc(C)n2c(SCc3ccc(Br)cc3)nnc2n1 returned eIF4H FP inh -6, SKN-1 inh 6, PABP FP inh inactive, MT1-MMP act inh 1 and PABP1 MLLE inh -3.
COc1ccc(C(=O)NCc2ccc3c(c2)cc(C)n3C)cc1OC was read as eIF4H FP inh 25, SKN-1 inh 48, PABP FP inh inactive, MT1-MMP act inh 41 and PABP1 MLLE inh 28.
`O=C(C(NS(=O)(=O)c1cccs1)c1ccccc1)N1CCN(c2ccccc2)CC1` (stereo unspecified) gave eIF4H FP inh 64*, SKN-1 inh 20, PABP FP inh active, MT1-MMP act inh -11 and PABP1 MLLE inh 17.
Screening CCCCCCn1cc(CN2CC(N(C)CC)CS2(=O)=O)nn1 (stereo unspecified) returned SKN-1 inh 0 and MT1-MMP act inh 3.
